Laboratory results: ChEMBL document CHEMBL2021780, “Antineoplastic agents. 548. Synthesis of iodo- and diiodocombstatin phosphate prodrugs” (J Nat Prod, 2012)
pIC50: −log10 of the molar value. Converted amounts (≈) assume the structure as drawn.

Key:
P388 = assay: Growth inhibition of mouse P388 cells after 48 hrs by Z1 Beckman/Coulter particle counter analysis; type: functional; conditions: P388, 48 h, read-out: ED50 (the source's name)
Method in brief: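 Mouse P388 leukemia cells were incubated 24 h in 10% horse serum/Fisher medium, then exposed 48 h to serial compound dilutions. ED50 was calculated from cell counts on a Coulter Z1 particle counter.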

SF-268 = assay: Growth inhibition of human SF268 cells after 48 hrs by sulforhodamine B assay; type: functional; conditions: SF-268, 48 h
Method in brief: (§1)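 NCI sulforhodamine B assay. Cells were seeded in 5% FBS/RPMI-1640 and incubated 24 h. Serial compound dilutions were then added for 48 h. Cells were fixed with trichloroacetic acid, stained with SRB and read by microplate reader. GI50 is the concentration giving 50% reduction in net protein increase, calculated from optical density data.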

Neisseria gonorrhoeae = assay: Antibacterial activity against Neisseria gonorrhoeae ATCC 49226 by broth microdilution method; type: functional
Method in brief: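 Broth microdilution followed NCCLS standard methods. Compounds were reconstituted in sterile DMSO and diluted in the appropriate medium immediately before testing. MIC was taken as the lowest concentration giving no visible growth (optically clear). Assays were repeated on separate days.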

KM-20L2 = assay: Growth inhibition of human KM20L2 cells after 48 hrs by sulforhodamine B assay; type: functional; conditions: KM-20L2, 48 h; method in brief: as §1
DU-145 = assay: Growth inhibition of human DU145 cells after 48 hrs by sulforhodamine B assay; type: functional; conditions: DU-145, 48 h; method in brief: as §1
MCF7 = assay: Growth inhibition of human MCF7 cells after 48 hrs by sulforhodamine B assay; type: functional; conditions: MCF7, 48 h; method in brief: as §1
NCI-H460 = assay: Growth inhibition of human NCI-H460 cells after 48 hrs by sulforhodamine B assay; type: functional; conditions: NCI-H460, 48 h; method in brief: as §1
BXPC-3 = assay: Growth inhibition of human BxPC3 cells after 48 hrs by sulforhodamine B assay; type: functional; conditions: BXPC-3, 48 h; method in brief: as §1
[1] = Solubility of the compound in water; type: physicochemical
Method in brief: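 Solubility expressed as amount dissolving in 1 mL H₂O at 25 °C.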

HUVEC [2] = assay: Antiangiogenic activity in HUVEC assessed as cell growth at 0.1 ug/ml after 24 hrs by sulforhodamine B assay relative to control; type: functional, Homo sapiens; conditions: Homo sapiens, HUVEC, 24 h; read-out: Activity
HUVEC [3] = assay: Antiangiogenic activity in HUVEC assessed as cell growth at 0.01 ug/ml after 24 hrs by sulforhodamine B assay relative to control; type: functional, Homo sapiens
HUVEC [4] = assay: Antiangiogenic activity in HUVEC assessed as cell growth at 0.001 ug/ml after 24 hrs by sulforhodamine B assay relative to control; type: functional, Homo sapiens
HUVEC [5] = assay: Antiangiogenic activity in HUVEC assessed as cell growth inhibition after 48 hrs by sulforhodamine B assay; type: functional, cell-based; conditions: Homo sapiens
Method in brief: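 HUVECs were grown in EGM-2 medium and tested with the standard SRB growth assay following NCI Developmental Therapeutics Program Matrigel antiangiogenesis protocols. IC50 (concentration causing 50% inhibition) was calculated from plotted data.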

HUVEC [6] = assay: Antiangiogenic activity in HUVEC assessed as cell growth at 0.0001 ug/ml after 24 hrs by sulforhodamine B assay relative to control; type: functional, Homo sapiens
[7] = Inhibition of purified tubulin assembly after 20 mins
Method in brief: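 Purified tubulin at 10 μM in 0.8 M monosodium glutamate (pH 6.6), 0.4 mM GTP and 4% (v/v) DMSO, with varying compound concentrations. Extent of assembly was measured after 20 min at 30 °C.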

Compound	EC50 (P388) [µg/mL]	GI50 (SF-268) [µg/mL]	MIC (Neisseria gonorrhoeae) [µg/mL]	GI50 (KM-20L2) [µg/mL]	GI50 (DU-145) [µg/mL]	GI50 (MCF7) [µg/mL]	GI50 (NCI-H460) [µg/mL]	GI50 (BXPC-3) [µg/mL]	solubility ([1]; buffer)	solubility ([1]; water, read-out: solubility) [µg/mL]	growth at 0.1 µg/mL (HUVEC [2]) [%]	Activity (HUVEC [3]) [%]	Activity (HUVEC [4]) [%]	IC50 (HUVEC [5]) [µg/mL]	Activity (HUVEC [6]) [%]	pIC50 [7]
COC(=O)CN.COC(=O)CN.COc1ccc(/C=C\c2cc(I)c(OC)c(I)c2)cc1OP(=O)(O)O	0.011	0.054	< 0.5	> 1	0.023	0.1	0.03	0.36	–	–	–	–	–	–	–	–
COc1ccc(/C=C/c2cc(I)c(OC)c(I)c2)cc1O	> 10	3.3 (≈ 6.49 µM)	–	> 10	5.8 (≈ 11.4 µM)	0.94 (≈ 1.85 µM)	3.4 (≈ 6.69 µM)	3 (≈ 5.9 µM)	–	–	–	–	–	–	–	–
COC(=O)[C@@H](N)Cc1c[nH]c2ccccc12.COC(=O)[C@@H](N)Cc1c[nH]c2ccccc12.COc1ccc(/C=C\c2cc(I)c(OC)c(OC)c2)cc1OP(=O)(O)O	0.0022	0.0097	4	0.59	0.003	0.035	0.0034	0.26	–	–	–	–	–	–	–	–
COc1ccc(/C=C\c2cc(I)c(OC)c(OC)c2)cc1OP(=O)([O-])[O-].[Li+].[Li+]	0.017	0.004	–	–	0.0043	0.0038	0.0039	0.49	>= 2.4 mg/ml	–	–	–	–	–	–	–
COC(=O)CN.COC(=O)CN.COc1ccc(/C=C\c2cc(I)c(OC)c(OC)c2)cc1OP(=O)(O)O	0.0026	0.0033	–	0.32	0.0021	0.0044	0.0031	0.16	–	≥ 2000	–	–	–	–	–	–
COc1ccc(/C=C/c2cc(I)c(OC)c(OC)c2)cc1O [DIIODOCOMBSTATIN]	0.189 (≈ 0.458 µM)	0.55 (≈ 1.33 µM)	–	1.7 (≈ 4.12 µM)	0.27 (≈ 0.655 µM)	0.18 (≈ 0.437 µM)	0.21 (≈ 0.509 µM)	2.7 (≈ 6.55 µM)	–	–	–	–	–	–	–	–
C1CCNCC1.C1CCNCC1.COc1ccc(/C=C\c2cc(I)c(OC)c(I)c2)cc1OP(=O)(O)O	0.011	0.041	< 0.5	> 1	0.025	0.07	0.025	0.33	–	–	–	–	–	–	–	–
COc1ccc(/C=C\c2cc(I)c(OC)c(OC)c2)cc1OP(=O)([O-])[O-].[Na+].[Na+]	0.002	0.018	–	> 1	0.011	0.018	0.017	0.469	2000 µg/mL	–	7	14	5	0.00035	104	< 4.40
COc1ccc(/C=C\c2cc(I)c(OC)c(OC)c2)cc1OP(=O)(O)O.OCN(CO)CO.OCN(CO)CO	0.0029	0.0043	32	0.4	0.0047	0.0048	0.004	0.37	–	–	–	–	–	–	–	–
